From ChEMBL document CHEMBL4422614 (Eur J Med Chem, 2019)
Activity calls are given as the source filed them. The calls are words filed in the database; no cut-off is given here.

Assays:
[1] = biological target: 3',5'-cyclic-AMP phosphodiesterase 4D (Homo sapiens, UniProt Q08499); test: Inhibition of human PDE4D2 (86 to 413 residues) catalytic domain using [3H]-cAMP as substrate after 15 mins by liquid scintillation counting method
[2] = Antioxidant activity assessed as trolox equivalent of AAPH-induced radical scavenging activity at 10 to 20 uM preincubated for 10 mins followed by AAPH addition measured every minute for 120 mins by ORAC fluorescein assay; type: functional
Summary of the method: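 ORAC values are expressed as trolox equivalents, mean ± SD of three independent experiments.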

[3] = in vitro; conditions: PAMPA
[4] = Metal chelating activity assessed as inhibition of Cu(II)-induced amyloid beta (1 to 42 residues) aggregation at 25 uM after 24 hrs by thioflavin-T fluorescence assay (reference value: 156%); set-up: scale not given: the % may be the effect or the level left
Summary of the method: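 Aβ1-42 was incubated with CuSO4 with or without compound, and thioflavin T fluorescence was read. Fluorescence is given as percent of Aβ alone, as mean ± SD of three independent experiments.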

[5] = test system: Mus musculus; test: Cognition enhancement activity in amyloid beta (25 to 35 residues) induced C57BL/6J mouse model of Alzheimer's disease assessed as decrease in escape latancy at 30 mg/kg/day, ig administered for 26 consecutive days by Morris water maze test; type: functional, organism-based
Summary of the method: (§1)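 Mice were randomized into 7 groups. All except sham got an ICV injection of Aβ25-35 (3 nmol); sham got the same volume of saline ICV. Dosing was intragastric daily for 26 days, with 0.5% CMC-Na as vehicle for sham and model. Body weight, diarrhea and emesis-like behavior were monitored.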

[6] = test system: Mus musculus; test: Cognition enhancement activity in amyloid beta (25 to 35 residues) induced C57BL/6J mouse model of Alzheimer's disease assessed as swimming speed at 30 mg/kg/day, ig administered for 26 consecutive days by Morris water maze test (reference value: 15.6 +/- 2.4 cm/sec); type: functional; summary of the method: as §1
[7] = test system: Mus musculus; test: Cognition enhancement activity in amyloid beta (25 to 35 residues) induced C57BL/6J mouse model of Alzheimer's disease assessed as swimming speed at 4 mg/kg/day, ig administered for 26 consecutive days by Morris water maze test (reference value: 15.6 +/- 2.4 cm/sec); type: functional; summary of the method: as §1
[8] = test system: Mus musculus; test: Cognition enhancement activity in amyloid beta (25 to 35 residues) induced C57BL/6J mouse model of Alzheimer's disease assessed as swimming path length in virtual platform at 30 mg/kg/day, ig administered for 26 consecutive days by Morris water maze test (10.2 +/- 3.2 cm); type: functional; summary of the method: as §1
[9] = test system: Mus musculus; test: Cognition enhancement activity in amyloid beta (25 to 35 residues) induced C57BL/6J mouse model of Alzheimer's disease assessed as swimming time in effective region at 30 mg/kg/day, ig administered for 26 consecutive days by Morris water maze test (4.3 +/- 1.3 sec); type: functional; summary of the method: as §1
[10] = test system: Mus musculus; test: (§2) Neuroprotection in C57BL/6J mouse model of amyloid beta (25 to 35 residues) induced Alzheimer's disease assessed as reduction in ratio of apoptotic neuron in CA1 hippocampus region at 30 mg/kg/day, ig administered for 26 consecutive days by hematoxylin and eosin staining-based light microscopic analysis (reference value: 40.6 +/- 12.5%); type: ADME, organism-based; set-up: scale not given: the % may be the effect or the level left; conditions: in vivo, po
Summary of the method: (§3)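 Hippocampal CA1, CA3 and DG neurons were stained with H&E after the Aβ25-35 ICV model and 26-day intragastric dosing. Denatured cell index = denatured cells/total cells, n = 5. Values are mean ± SD, two-way ANOVA versus model.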

[11] = test system: Mus musculus; test: as §2, with “in” for “in C57BL/6J mouse model of”, “induced C57BL/6J mouse model of” for “induced”, “CA3” for “CA1”, “80.2” for “40.6”, “8.6%)” for “12.5%)”; type: ADME, organism-based; set-up: scale not given: the % may be the effect or the level left; conditions: in vivo, po; summary of the method: as §3
[12] = test system: Mus musculus; test: as §2, with “in” for “in C57BL/6J mouse model of”, “induced C57BL/6J mouse model of” for “induced”, “DG” for “CA1”, “55.8” for “40.6”, “7.2%)” for “12.5%)”; type: ADME, organism-based; set-up: scale not given: the % may be the effect or the level left; conditions: in vivo, po; summary of the method: as §3
[13] = Drug metabolism in Sprague-Dawley rat liver microsomes assessed as metabolic rate up to 180 mins in presence of NADPH by UV-based LC-MS/MS analysis; type: ADME, Microsome; conditions: 3 h
[14] = Metal chelating activity assessed as inhibition of Cu(II)-induced amyloid beta (1 to 42 residues) aggregation at 25 uM after 24 hrs by TEM assay
Summary of the method: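 Samples were prepared as for the ThT assay. 10 µL aliquots were applied to carbon-coated copper grids for 2 min, then stained with 3% phosphotungstic acid for 2 min and imaged by transmission electron microscopy.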

[15] = in vitro; conditions: Sprague-Dawley, rat

3',5'-cyclic-AMP phosphodiesterase 4D, sequence (Q08499 whole entry, the tested form may be a part): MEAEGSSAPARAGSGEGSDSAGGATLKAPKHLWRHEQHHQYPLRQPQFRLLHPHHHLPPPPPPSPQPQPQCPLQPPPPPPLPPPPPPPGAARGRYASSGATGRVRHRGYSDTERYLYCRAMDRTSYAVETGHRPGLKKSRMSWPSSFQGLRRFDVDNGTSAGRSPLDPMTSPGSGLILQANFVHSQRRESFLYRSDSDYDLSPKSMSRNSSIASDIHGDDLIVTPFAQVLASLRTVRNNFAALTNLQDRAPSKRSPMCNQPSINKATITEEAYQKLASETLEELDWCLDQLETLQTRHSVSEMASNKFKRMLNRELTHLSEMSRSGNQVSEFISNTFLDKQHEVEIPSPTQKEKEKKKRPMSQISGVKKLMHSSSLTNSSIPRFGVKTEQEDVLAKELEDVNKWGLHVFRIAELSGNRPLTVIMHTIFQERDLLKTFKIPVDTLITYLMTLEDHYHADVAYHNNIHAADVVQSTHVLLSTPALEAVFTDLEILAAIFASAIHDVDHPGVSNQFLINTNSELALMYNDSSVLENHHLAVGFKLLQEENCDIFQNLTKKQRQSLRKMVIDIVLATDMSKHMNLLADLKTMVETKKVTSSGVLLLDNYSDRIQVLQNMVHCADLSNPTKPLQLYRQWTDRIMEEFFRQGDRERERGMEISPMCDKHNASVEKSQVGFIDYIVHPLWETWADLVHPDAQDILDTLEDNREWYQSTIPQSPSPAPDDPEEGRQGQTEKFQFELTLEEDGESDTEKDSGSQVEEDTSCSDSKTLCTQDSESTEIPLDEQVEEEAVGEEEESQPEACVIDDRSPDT

| SMILES | IC50 [1] | Activity [2] | Papp at 10 h, 100 ug/ml [3] | K [13] | further results |
| --- | --- | --- | --- | --- | --- |
| COc1ccc(C(=O)Nc2ccc3cccc(O)c3n2)cc1OC1CCCC1 | 4.64 µM | 0.7 equiv | 16.4 ×10⁻⁶ cm/s |  |  |
| COc1ccc(NC(=O)c2ccc3c(Cl)cc(Cl)c(O)c3n2)cc1OC1CCCC1 | 6.78 µM | 1.29 equiv |  |  |  |
| Oc1c(I)cc(Cl)c2cccnc12 [CLIOQUINOL] |  | 0.6 equiv | 5.2 ×10⁻⁶ cm/s | 0.0194 min⁻¹ | Activity [4]: 66%; Activity [5]: Active; Activity [6]: 16 cm/s; Activity [7]: Active; Activity [8]: 18 cm; Time [9]: 5.8 s; Activity [10]: 24.2%; Activity [11]: 37.8%; Activity [12]: 19.7%; Activity [14]: Active; half-life ([15]; liver microsomes): 35.8 min |
| C[C@]12CC[C@H]3[C@@H](CCC4=CC(=O)CC[C@@]43C)[C@@H]1CC[C@@H]2O [TESTOSTERONE] |  |  |  | 0.301 min⁻¹ |  |
| COc1cc2c(cc1OC)C(=O)C(CC1CCN(Cc3ccccc3)CC1)C2 (centres undefined) [DONEPEZIL] |  |  |  | 0.00917 min⁻¹ | half-life ([15]; microsomes): 75.6 min |
| COc1ccc(C(=O)Nc2cc(I)c(O)c3ncccc23)cc1OC1CCCC1.Cl | 0.597 µM | 1.01 equiv | 5.86 ×10⁻⁶ cm/s |  |  |
| COc1ccc(C(=O)Nc2cc(I)c(O)c3ncccc23)cc1OC | 7.36 µM | 1.3 equiv |  |  |  |
| COc1ccc(NC(=O)c2ccc3cccc(O)c3n2)cc1OC | 4.32 µM | 1.03 equiv |  |  |  |
